Assay results from ChEMBL document CHEMBL1781989, “Novel β-carboline-tripeptide conjugates attenuate mesenteric ischemia/reperfusion injury in the rat” (2011).
Calls of active or inactive are those of the source. Non-standard residues stand in square brackets, D forms with d. Residues, ends and D or L forms follow the SMILES beside them. Tpi = O=C(O)[C@@H]1Cc2c([nH]c3ccccc23)CN1

Experiments:
[1] = test system: Mus musculus; experiment: Antiinflammatory activity in ICR mouse assessed as inhibition of xylene-induced ear edema at 0.10 mmol/kg, po administered 30 mins before xylene challenge measured after 2 hrs relative to control; type: functional
Procedure, shortened: (§1)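 Male ICR mice (20 ± 2 g), randomised to test, vehicle (CMC) and aspirin (10 mg/kg oral) groups. Test agents given orally as CMC suspension. After 30 min, 0.03 mL xylene applied to both faces of the right ear, left ear as control. At 2 h mice were killed and 7 mm ear punches weighed. Edema is the right-minus-left weight, and inhibition is taken against vehicle.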

[2] = test system: Mus musculus; experiment: Analgesic activity in ICR mouse assessed as increase in pain threshold at 0.10 mmol/kg, po after 120 mins by tail flick method (reference value: 8.09 +/- 13.28 %); type: functional
[3] = test system: Mus musculus; experiment: Analgesic activity in ICR mouse assessed as increase in pain threshold at 0.15 mmol/kg, po after 120 mins by tail flick method (reference value: 8.09 +/- 13.28 %); type: functional
[4] = test system: Mus musculus; experiment: Antiinflammatory activity in ICR mouse assessed as inhibition of xylene-induced ear edema at 0.05 mmol/kg, po administered 30 mins before xylene challenge measured after 2 hrs relative to control; type: functional; procedure, shortened: as §1
[5] = test system: Rattus norvegicus; experiment: Antioxidant activity in mesenteric ischemia/reperfusion injury Wistar rat model ileum assessed as decrease of malondialdehyde levels at 20 mg/kg, ip administered 15 mins before and 1 hr after initiation of reperfusion by Beuge's method; type: functional, organism-based; design: dose 20 mg/kg
Procedure, shortened: (§2)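 Dosing 20 mg/kg ip 15 min before and 1 h after reperfusion onset. Intestinal MDA measured by the Beuge and Aust method as nmol/g tissue, and GSH by the Beutler method as µmol/g tissue.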

[6] = test system: Mus musculus; experiment: Analgesic activity in ICR mouse assessed as increase in pain threshold at 0.05 mmol/kg, po after 120 mins by tail flick method (reference value: 8.09 +/- 13.28 %); type: functional
[7] = test system: Rattus norvegicus; experiment: Antioxidant activity in mesenteric ischemia/reperfusion injury Wistar rat model ileum assessed as restoration of glutathione levels at 20 mg/kg, ip administered 15 mins before and 1 hr after initiation of reperfusion by Beutler's method; type: functional, organism-based; design: dose 20 mg/kg; procedure, shortened: as §2
[8] = test system: Mus musculus; experiment: Analgesic activity in ICR mouse assessed as increase in pain threshold at 0.15 mmol/kg, po after 60 mins by tail flick method (reference value: 7.45 +/- 8.03 %); type: functional
[9] = test system: Mus musculus; experiment: Analgesic activity in ICR mouse assessed as increase in pain threshold at 0.05 mmol/kg, po after 150 mins by tail flick method (reference value: 9.02 +/- 12.19 %); type: functional
[10] = test system: Mus musculus; experiment: Antiinflammatory activity in ICR mouse assessed as inhibition of xylene-induced ear edema at 0.15 mmol/kg, po administered 30 mins before xylene challenge measured after 2 hrs relative to control; type: functional; procedure, shortened: as §1
[11] = test system: Mus musculus; experiment: Analgesic activity in ICR mouse assessed as increase in pain threshold at 0.05 mmol/kg, po after 30 mins by tail flick method (reference value: 5.03 +/- 10.26 %); type: functional
[12] = test system: Mus musculus; experiment: Analgesic activity in ICR mouse assessed as increase in pain threshold at 0.10 mmol/kg, po after 30 mins by tail flick method (reference value: 5.03 +/- 10.26 %); type: functional
[13] = test system: Rattus norvegicus; experiment: Antiinflammatory activity in mesenteric ischemia/reperfusion injury Wistar rat model ileum assessed as reduction of mucosal damage at 20 mg/kg, ip administered 15 mins before and 1 hr after initiation of reperfusion by hematoxylin-eosin staining; type: functional, organism-based; design: dose 20 mg/kg
Procedure, shortened: (§3)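 Male Wistar rats (250–300 g) under pentobarbital (80 mg/kg ip) at 37 °C. Drug 20 mg/kg ip 15 min before reperfusion and 1 h into reperfusion, saline to other groups. Terminal ileum (10 mm) snap-frozen, cut at 4–5 µm by cryostat, stained with H&E, and viewed by light microscopy.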

[14] = test system: Mus musculus; experiment: Analgesic activity in ICR mouse assessed as increase in pain threshold at 0.15 mmol/kg, po after 180 mins by tail flick method (reference value: 8.75 +/- 9.73 %); type: functional
[15] = test system: Mus musculus; experiment: Analgesic activity in ICR mouse assessed as increase in pain threshold at 0.10 mmol/kg, po after 150 mins by tail flick method (reference value: 9.02 +/- 12.19 %); type: functional
[16] = test system: Mus musculus; experiment: Analgesic activity in ICR mouse assessed as increase in pain threshold at 0.05 mmol/kg, po after 180 mins by tail flick method (reference value: 8.75 +/- 9.73 %); type: functional
[17] = test system: Mus musculus; experiment: Analgesic activity in ICR mouse assessed as increase in pain threshold at 0.15 mmol/kg, po after 150 mins by tail flick method (reference value: 9.02 +/- 12.19 %); type: functional
[18] = test system: Mus musculus; experiment: Analgesic activity in ICR mouse assessed as increase in pain threshold at 0.05 mmol/kg, po after 90 mins by tail flick method (reference value: 7.53 +/- 11.54 %); type: functional
[19] = test system: Mus musculus; experiment: Analgesic activity in ICR mouse assessed as increase in pain threshold at 0.10 mmol/kg, po after 60 mins by tail flick method (reference value: 7.45 +/- 8.03 %); type: functional
[20] = test system: Mus musculus; experiment: Analgesic activity in ICR mouse assessed as increase in pain threshold at 0.10 mmol/kg, po after 90 mins by tail flick method (reference value: 7.53 +/- 11.54 %); type: functional
[21] = test system: Mus musculus; experiment: Analgesic activity in ICR mouse assessed as increase in pain threshold at 0.15 mmol/kg, po after 90 mins by tail flick method (reference value: 7.53 +/- 11.54 %); type: functional
[22] = test system: Rattus norvegicus; experiment: Antioxidant activity in mesenteric ischemia/reperfusion injury Wistar rat model assessed as decrease of myeloperoxidase activity in intestinal tissue at 20 mg/kg, ip administered 15 mins before and 1 hr after initiation of reperfusion; type: functional, organism-based; design: dose 20 mg/kg
[23] = test system: Mus musculus; experiment: Analgesic activity in ICR mouse assessed as increase in pain threshold at 0.15 mmol/kg, po after 30 mins by tail flick method (reference value: 5.03 +/- 10.26 %); type: functional
[24] = test system: Mus musculus; experiment: Antiinflammatory activity in po dosed ICR mouse assessed as inhibition of xylene-induced ear edema administered 30 mins before xylene challenge measured after 2 hrs; type: functional, organism-based; procedure, shortened: as §1
[25] = test system: Mus musculus; experiment: Analgesic activity in ICR mouse assessed as increase in pain threshold at 0.10 mmol/kg, po after 180 mins by tail flick method (reference value: 8.75 +/- 9.73 %); type: functional
[26] = test system: Mus musculus; experiment: Analgesic activity in ICR mouse assessed as increase in pain threshold at 0.05 mmol/kg, po after 60 mins by tail flick method (reference value: 7.45 +/- 8.03 %); type: functional
[27] = test system: Rattus norvegicus; experiment: Antiinflammatory activity in mesenteric ischemia/reperfusion injury Wistar rat model assessed as reduction of focal denudation of epithelium villi at 20 mg/kg, ip administered 15 mins before and 1 hr after initiation of reperfusion by hematoxylin-eosin staining; type: functional, organism-based; design: dose 20 mg/kg; procedure, shortened: as §3
[28] = test system: Mus musculus; experiment: Analgesic activity in ICR mouse assessed as increase in pain threshold at 0.15 mmol/kg, ip after 150 mins by tail flick method (reference value: 9.02 +/- 12.19 %); type: functional
[29] = test system: Mus musculus; experiment: Analgesic activity in ICR mouse assessed as increase in pain threshold at 0.15 mmol/kg, ip after 180 mins by tail flick method (reference value: 8.75 +/- 9.73 %); type: functional
[30] = test system: Mus musculus; experiment: Analgesic activity in ICR mouse assessed as increase in pain threshold at 0.15 mmol/kg, ip after 120 mins by tail flick method (reference value: 8.09 +/- 13.28 %); type: functional
[31] = test system: Mus musculus; experiment: Analgesic activity in ICR mouse assessed as increase in pain threshold at 0.15 mmol/kg, ip after 90 mins by tail flick method (reference value: 7.53 +/- 11.54 %); type: functional
[32] = test system: Mus musculus; experiment: Analgesic activity in ICR mouse assessed as increase in pain threshold at 0.15 mmol/kg, ip after 60 mins by tail flick method (reference value: 7.45 +/- 8.03 %); type: functional
[33] = test system: Mus musculus; experiment: Analgesic activity in ICR mouse assessed as increase in pain threshold at 0.15 mmol/kg, ip after 30 mins by tail flick method (reference value: 5.03 +/- 10.26 %); type: functional

Row | Structure (SMILES) | inhibition in vivo at 100 µmol/kg [1] [%] | Activity [2] [%] | Activity [3] [%] | inhibition in vivo at 50 µmol/kg [4] [%] | Activity [6] [%] | Activity [8] [%] | Activity [9] [%] | inhibition in vivo at 150 µmol/kg [10] [%] | Activity [11] [%] | Activity [12] [%] | Activity [14] [%] | Activity [15] [%] | Activity [16] [%] | Activity [17] [%] | Activity [18] [%] | Activity [19] [%] | Activity [20] [%] | Activity [21] [%] | Activity [23] [%] | inhibition [24] | further results
1 | CC(C)C[C@H](NC(=O)[C@@H]1Cc2c([nH]c3ccccc23)CN1)C(=O)N[C@@H](Cc1ccccc1)C(=O)N[C@@H](Cc1c[nH]c2ccccc12)C(=O)O (H-[Tpi]LFW-OH) | 49.6 | 25.45 | 34.55 | 38.7 | 17.97 | 59.37 | 8.23 | 60.7 | 29.22 | 35.41 | 18.86 | 22.13 | 7.46 | 25.46 | 20.65 | 37.65 | 32.73 | 44.67 | 48.25 | Dose-dependent effect | Activity [5]: Active; Activity [7]: Active; Activity [13]: Active; Activity [22]: Active; Activity [25]: 13.42%; Activity [26]: 23.45%; Activity [27]: Active
2 | CN1CC[C@]23c4c5ccc(O)c4O[C@H]2[C@@H](O)C=C[C@H]3[C@H]1C5 [MORPHINE] |  |  |  |  |  |  |  |  |  |  |  |  |  |  |  |  |  |  |  |  | Activity [28]: 64.55%; Activity [29]: 57.43%; Activity [30]: 98.78%; Activity [31]: 139.03%; Activity [32]: 175.78%; Activity [33]: 142.2%
3 | N=C(N)NCCC[C@H](NC(=O)[C@@H]1Cc2c([nH]c3ccccc23)CN1)C(=O)N[C@@H](Cc1ccccc1)C(=O)N[C@@H](Cc1c[nH]c2ccccc12)C(=O)O (H-[Tpi]RFW-OH) | 26.5 |  | 37.12 | 11.3 |  | 35.13 |  | 57 |  |  | 21.55 |  |  | 29.38 |  |  |  | 46.08 | 38.16 | Dose-dependent effect | 
4 | C[C@H](NC(=O)[C@@H]1Cc2c([nH]c3ccccc23)CN1)C(=O)N[C@@H](Cc1ccccc1)C(=O)N[C@@H](Cc1c[nH]c2ccccc12)C(=O)O (H-[Tpi]AFW-OH) | 44.8 |  | 42.03 | 32.6 |  | 48.23 |  | 52.7 |  |  | 19.22 |  |  | 28.79 |  |  |  | 46.48 | 37.58 | Dose-dependent effect | 
5 | NCCCC[C@H](NC(=O)[C@@H]1Cc2c([nH]c3ccccc23)CN1)C(=O)N[C@@H](Cc1ccccc1)C(=O)N[C@@H](Cc1c[nH]c2ccccc12)C(=O)O (H-[Tpi]KFW-OH) | 45.4 | 23.08 | 41.28 | 28.3 | 18.99 | 52.22 | 15.43 | 55.2 | 11.55 | 32.32 | 25.69 | 21.39 | 9.06 | 29.04 | 23.58 | 34.48 | 38.33 | 54.39 | 44.27 | Dose-dependent effect | Activity [25]: 14.38%; Activity [26]: 26.54%
